For one experiment, the species on record is Cavia porcellus. In words: Intrinsic activity at bradykinin receptor in guinea pig ileum assessed as ratio of bradykinin dose to compound dose to give 50% maximum myotropic activity. The class given is tissue-based. A digest of the protocol:
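Strips of terminal guinea pig ileum, 2–3 cm long, were held in Tyrode's solution at 36 °C and bubbled with 95% O2-5% CO2. Isotonic contractions were recorded under 1 g tension. Full dose-response curves were run for bradykinin and analogue. The potency ratio was taken at the dose giving 50% maximal contraction.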

Experiment [1] concerns Rattus norvegicus. As to the kind of experiment: Vasodepressor activity in rat assessed as ratio of bradykinin dose to compound intravenous dose that produce 20 mmHg fall in mean blood pressure. The class given is functional.
The species entered for experiment [2] is Rattus norvegicus. In words: Intrinsic activity at bradykinin receptor in estrous rat uterus assessed as ratio of bradykinin dose to compound dose to give 50% maximum myotropic activity. The essentials: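 Uteri from estrous virgin rats were bathed in modified deJalon's solution with 20 mg/L CaCl2, at 30 °C, gassed with 98% O2-2% CO2. Isotonic contractions were recorded under 1 g tension. Full dose-response curves were run for bradykinin and analogue. The potency ratio was taken at the dose giving 50% maximal contraction.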

The species entered for experiment [3] is Rattus norvegicus. In words: Vasodepressor activity in rat assessed as ratio of intraarterial dose of bradykinin to dose of compound that produce 20 mmHg fall in mean blood pressure. The class given is functional, Artery. A digest of the protocol:
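Male rats were anesthetized with Dial-urethan. Mean arterial pressure was recorded from the femoral artery. Drugs were given in saline by intracarotid injection. The ratio compares bradykinin and analogue doses that each lower mean pressure by 20 mmHg.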

Experiment [4] is filed under the species Rattus norvegicus. As to the kind of experiment: Antagonist activity at bradykinin receptor in estrous rat uterus assessed as inhibition of bradykinin-induced myotropic activity at 1 x 10^-5 M preincubated for 2 mins followed by bradykinin addition. The class given is tissue-based. The essentials:
(§1)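 Uteri from estrous virgin rats were suspended in modified deJalon's solution containing 20 mg/L CaCl2, kept at 30 °C and gassed with 98% O2-2% CO2. Isotonic contractions were recorded under 1 g tension. Analogue was added to the bath 2 min before various doses of bradykinin. Potency was compared at the concentration giving 50% maximal contraction.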

For experiment [5], the species on record is Rattus norvegicus. In words: Antagonist activity at bradykinin receptor in estrous rat uterus assessed as inhibition of bradykinin-induced myotropic activity at 1 x 10^-6 M preincubated for 2 mins followed by bradykinin addition. The experiment is classed as tissue-based. A digest of the protocol:
as §1

The species named for experiment [6] is Rattus norvegicus. As to the kind of experiment: Antagonist activity at bradykinin receptor in estrous rat uterus assessed as inhibition of bradykinin-induced myotropic activity at 2.5 x 10^-6 M preincubated for 2 mins followed by bradykinin addition. The class given is tissue-based. The essentials:
as §1

These results are taken from ChEMBL document CHEMBL3244415, “Synthesis and pharmacological properties of [5-isoleucine]-, [8-isoleucine]-, and [5,8-diisoleucine]bradykinin” (1979).

Calls of active or inactive are those of the source. No cut-off for these calls is given here. Non-standard residues stand in square brackets, D forms with d. Residues, ends and D or L forms follow the SMILES beside them. Cha = N[C@@H](CC1CCCCC1)C(=O)O Some results are limits rather than exact numbers.

In the case of `N=C(N)NCCC[C@H](NC(=O)[C@H](CC1CCCCC1)NC(=O)[C@@H]1CCCN1C(=O)[C@H](CO)NC(=O)[C@H](CC1CCCCC1)NC(=O)CNC(=O)[C@@H]1CCCN1C(=O)[C@@H]1CCCN1C(=O)[C@@H](N)CCCNC(=N)N)C(=O)O` (H-RPPG[Cha]SP[Cha]R-OH), the Ratio in the experiment filed under Cavia porcellus worked out at 1; in the experiment on Rattus norvegicus [1], 1; in the experiment filed under Rattus norvegicus [2] it was 0.33.
For H-RPPGISPIR-OH, the Ratio was under 0.00018 in the experiment filed under Rattus norvegicus [3] and under 0.0002 in the experiment listed under Rattus norvegicus [2]. The inhibition result in the experiment filed under Rattus norvegicus [4] was “inactive”.
In the case of H-RPPGFSPIR-OH, in the experiment filed under Rattus norvegicus [5], the inhibition entry was “inactive”. Besides, the Ratio in the experiment listed under Rattus norvegicus [3] stood at 0.00056.
Take H-RPPGISPFR-OH: the Ratio in the experiment filed under Rattus norvegicus [3] was found to be 0.00018; in the experiment filed under Rattus norvegicus [2], 0.00028. Further, the inhibition entry in the experiment listed under Rattus norvegicus [6] was “inactive”.
